Assays:
Type in all cases: functional
[1] = tested on: NCI-H23; assay: Growth inhibition of human NCI-H23 cells at 10 uM after 48 hrs by SRB assay relative to control; conditions: NCI-H23, 48 h, read-out: GI
Method in brief: (§1)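 Screened at the National Cancer Institute by the standard NCI protocol using the sulforhodamine B assay, which measures cellular protein. Single dose of 10 µM. Result is percent growth inhibition; values above 100% mean cell number fell below the initial population. Values are the average of duplicates.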

[2] = tested on: SN12C; assay: Growth inhibition of human SN12C cells at 10 uM after 48 hrs by SRB assay relative to control; conditions: read-out: GI; method in brief: as §1
[3] = tested on: NCI-H460; assay: Growth inhibition of human NCI-H460 cells at 10 uM after 48 hrs by SRB assay relative to control; conditions: NCI-H460, 48 h, read-out: GI; method in brief: as §1
[4] = tested on: MDA-MB-468; assay: Growth inhibition of human MDA-MB-468 cells at 10 uM after 48 hrs by SRB assay relative to control; conditions: MDA-MB-468, 48 h, read-out: GI; method in brief: as §1
[5] = tested on: RXF 393; assay: Growth inhibition of human RXF393 cells at 10 uM after 48 hrs by SRB assay relative to control; conditions: RXF 393, 48 h, read-out: GI; method in brief: as §1
[6] = tested on: NCI-H226; assay: Growth inhibition of human NCI-H226 cells at 10 uM after 48 hrs by SRB assay relative to control; conditions: NCI-H226, 48 h, read-out: GI; method in brief: as §1
[7] = tested on: ACHN; assay: Growth inhibition of human ACHN cells at 10 uM after 48 hrs by SRB assay relative to control; conditions: read-out: GI; method in brief: as §1
[8] = tested on: HCT-15; assay: Growth inhibition of human HCT15 cells at 10 uM after 48 hrs by SRB assay relative to control; conditions: HCT-15, 48 h, read-out: GI; method in brief: as §1
[9] = tested on: CCRF-CEM; assay: Growth inhibition of human CCRF-CEM cells at 10 uM after 48 hrs by SRB assay relative to control; conditions: read-out: GI; method in brief: as §1
[10] = tested on: SF-295; assay: Growth inhibition of human SF295 cells at 10 uM after 48 hrs by SRB assay relative to control; conditions: SF-295, 48 h, read-out: GI; method in brief: as §1
[11] = tested on: MDA-MB-435; assay: Growth inhibition of human MDA-MB-435 cells at 10 uM after 48 hrs by SRB assay relative to control; conditions: MDA-MB-435, 48 h, read-out: GI; method in brief: as §1
[12] = tested on: BT-549; assay: Growth inhibition of human BT549 cells at 10 uM after 48 hrs by SRB assay relative to control; conditions: BT-549, 48 h, read-out: GI; method in brief: as §1
[13] = tested on: SK-MEL-28; assay: Growth inhibition of human SK-MEL-28 cells at 10 uM after 48 hrs by SRB assay relative to control; conditions: SK-MEL-28, 48 h, read-out: GI; method in brief: as §1
[14] = tested on: SW-620; assay: Growth inhibition of human SW620 cells at 10 uM after 48 hrs by SRB assay relative to control; conditions: SW-620, 48 h, read-out: GI
Method in brief: (§2)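 NCI screen against its human cancer cell line panel by the standard NCI protocol, SRB protein stain. Single dose of 10 μM. Percent growth inhibition versus control; values above 100% mean the cell population fell below the starting number. Each value is the mean of duplicates.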

[15] = tested on: SNB-75; assay: Growth inhibition of human SNB75 cells at 10 uM after 48 hrs by SRB assay relative to control; conditions: SNB-75, 48 h, read-out: GI; method in brief: as §2
[16] = tested on: K562; assay: Growth inhibition of human K562 cells at 10 uM after 48 hrs by SRB assay relative to control; conditions: K562, 48 h, read-out: GI; method in brief: as §1
[17] = tested on: RPMI-8226; assay: Growth inhibition of human RPMI8226 cells at 10 uM after 48 hrs by SRB assay relative to control; conditions: RPMI-8226, 48 h, read-out: GI; method in brief: as §1
[18] = tested on: SNB-19; assay: Growth inhibition of human SNB19 cells at 10 uM after 48 hrs by SRB assay relative to control; conditions: SNB-19, 48 h, read-out: GI; method in brief: as §2
[19] = tested on: Malme-3M; assay: Growth inhibition of human MALME-3M cells at 10 uM after 48 hrs by SRB assay relative to control; conditions: read-out: GI; method in brief: as §1
[20] = tested on: SK-MEL-5; assay: Growth inhibition of human SK-MEL-5 cells at 10 uM after 48 hrs by SRB assay relative to control; conditions: SK-MEL-5, 48 h, read-out: GI; method in brief: as §1
[21] = tested on: HT-29; assay: Growth inhibition of human HT-29 cells at 10 uM after 48 hrs by SRB assay relative to control; conditions: HT-29, 48 h, read-out: GI; method in brief: as §1
[22] = tested on: SF-539; assay: Growth inhibition of human SF539 cells at 10 uM after 48 hrs by SRB assay relative to control; conditions: SF-539, 48 h, read-out: GI; method in brief: as §1
[23] = tested on: MOLT-4; assay: Growth inhibition of human MOLT4 cells at 10 uM after 48 hrs by SRB assay relative to control; conditions: MOLT-4, 48 h, read-out: GI; method in brief: as §1
[24] = tested on: OVCAR-8; assay: Growth inhibition of human OVCAR8 cells at 10 uM after 48 hrs by SRB assay relative to control; conditions: OVCAR-8, 48 h, read-out: GI; method in brief: as §1
[25] = tested on: NCI-H522; assay: Growth inhibition of human NCI-H522 cells at 10 uM after 48 hrs by SRB assay relative to control; conditions: NCI-H522, 48 h, read-out: GI; method in brief: as §1
[26] = tested on: DU-145; assay: Growth inhibition of human DU145 cells at 10 uM after 48 hrs by SRB assay relative to control; conditions: DU-145, 48 h, read-out: GI; method in brief: as §1
[27] = tested on: HL-60(TB); assay: Growth inhibition of human HL-60(TB) cells at 10 uM after 48 hrs by SRB assay relative to control; conditions: HL-60, 48 h, read-out: GI
Method in brief: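 Run at NCI under its standard single-dose protocol against a leukemia cell panel. Cells were exposed to 10 µM; growth was read by sulforhodamine B staining of cellular protein and expressed as % growth inhibition versus untreated control. Values above 100% mean the cell population fell below the starting count (cytocidal). Each value is the average of duplicates.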

[28] = tested on: OVCAR-5; assay: Growth inhibition of human OVCAR5 cells at 10 uM after 48 hrs by SRB assay relative to control; conditions: OVCAR-5, 48 h, read-out: GI; method in brief: as §1
[29] = tested on: 786-0; assay: Growth inhibition of human 786-0 cells at 10 uM after 48 hrs by SRB assay relative to control; conditions: 786-0, 48 h, read-out: GI; method in brief: as §1
[30] = tested on: PC-3; assay: Growth inhibition of human PC3 cells at 10 uM after 48 hrs by SRB assay relative to control; conditions: PC-3, 48 h, read-out: GI; method in brief: as §1
[31] = tested on: IGROV-1; assay: Growth inhibition of human IGROV1 cells at 10 uM after 48 hrs by SRB assay relative to control; conditions: IGROV-1, 48 h, read-out: GI; method in brief: as §1
[32] = tested on: TK-10; assay: Growth inhibition of human TK10 cells at 10 uM after 48 hrs by SRB assay relative to control; conditions: TK-10, 48 h, read-out: GI; method in brief: as §2
[33] = tested on: HOP-62; assay: Growth inhibition of human HOP62 cells at 10 uM after 48 hrs by SRB assay relative to control; conditions: HOP-62, 48 h, read-out: GI; method in brief: as §1

Row | Compound | inhibition of growth at 10 µM [1] [%] | inhibition of growth at 10 µM [2] [%] | inhibition of growth at 10 µM [3] [%] | inhibition of growth at 10 µM [4] [%] | inhibition of growth at 10 µM [5] [%] | inhibition of growth at 10 µM [6] [%] | inhibition of growth at 10 µM [7] [%] | inhibition of growth at 10 µM [8] [%] | inhibition of growth at 10 µM [9] [%] | inhibition of growth at 10 µM [10] [%] | inhibition of growth at 10 µM [11] [%] | inhibition of growth at 10 µM [12] [%] | inhibition of growth at 10 µM [13] [%] | inhibition of growth at 10 µM [14] [%] | inhibition of growth at 10 µM [15] [%] | inhibition of growth at 10 µM [16] [%] | inhibition of growth at 10 µM [17] [%] | inhibition of growth at 10 µM [18] [%] | inhibition of growth at 10 µM [19] [%] | inhibition of growth at 10 µM [20] [%] | also measured
1 | COc1cc2oc(-c3cccc(C(=O)Nc4ccccc4)c3)cc(=O)c2c(OC)c1OC | 7.79 | 27.3 | 11.2 | 9.98 | 24.9 | 12.7 | 8.22 | 20.8 | 35.1 | 4.34 | 8.87 | 24.2 | 8.31 | -0.72 | 7.02 | 29.6 | 59.4 | 4.37 | 12.5 | 35.3 | inhibition of growth at 10 µM [21]: 11.5%; inhibition of growth at 10 µM [22]: 19.8%; inhibition of growth at 10 µM [23]: 43.2%; inhibition of growth at 10 µM [24]: 34.9%; inhibition of growth at 10 µM [25]: 21.9%; inhibition of growth at 10 µM [26]: 12.2%; inhibition of growth at 10 µM [27]: 12.7%; inhibition of growth at 10 µM [28]: 16.2%; inhibition of growth at 10 µM [29]: 7.46%; inhibition of growth at 10 µM [30]: 29%; inhibition of growth at 10 µM [31]: 19.4%; inhibition of growth at 10 µM [32]: 8.98%; inhibition of growth at 10 µM [33]: 13.7%
2 | COc1ccc(NC(=O)c2cccc(-c3cc(=O)c4c(O)c(OC)c(OC)cc4o3)c2)cc1 | 8.74 | 15.7 | 7.3 | 15.7 | 8.01 | 8.07 | 16.4 | -7.36 | 16 | -3.77 | -5.05 | 69 | -4.12 | -1.58 | 105 | 8.23 | 7.48 | 38.4 | 19.4 | 8.61 | inhibition of growth at 10 µM [21]: 12.3%; inhibition of growth at 10 µM [22]: 43.9%; inhibition of growth at 10 µM [23]: -2.73%; inhibition of growth at 10 µM [24]: 19.4%; inhibition of growth at 10 µM [25]: 20.6%; inhibition of growth at 10 µM [26]: 3.06%; inhibition of growth at 10 µM [27]: -29.7%; inhibition of growth at 10 µM [28]: 2.51%; inhibition of growth at 10 µM [29]: 57%; inhibition of growth at 10 µM [30]: 13.8%; inhibition of growth at 10 µM [31]: 4.86%; inhibition of growth at 10 µM [32]: -5.09%; inhibition of growth at 10 µM [33]: 27.8%
3 | COc1cc2oc(-c3cccc(NC(=O)c4ccccc4)c3)cc(=O)c2c(OC)c1OC | 27.1 | 23.8 | 21.3 | 15.8 | 25.6 | 18.6 | 38.4 | 34.8 | 54.3 | 22.2 | 19.3 | 25.9 | 26.8 | 8.49 | 22.6 | 56.9 | 73.4 | 8.59 | 13.2 | 36.8 | inhibition of growth at 10 µM [21]: 22.9%; inhibition of growth at 10 µM [22]: 32.2%; inhibition of growth at 10 µM [23]: 59.4%; inhibition of growth at 10 µM [24]: 39%; inhibition of growth at 10 µM [25]: 50.7%; inhibition of growth at 10 µM [26]: 14.5%; inhibition of growth at 10 µM [27]: 39.5%; inhibition of growth at 10 µM [28]: -0.09%; inhibition of growth at 10 µM [29]: 21.9%; inhibition of growth at 10 µM [30]: 46.9%; inhibition of growth at 10 µM [31]: 21.6%; inhibition of growth at 10 µM [32]: 8.72%; inhibition of growth at 10 µM [33]: 21.6%
